pEC50: −log10 of the molar value. Active and inactive are the calls of the source. How the calls were made is not given here.
Tests used:
[1] = Cytotoxicity against mock-infected human MT4 cells assessed as reduction in cell viability after 96 hrs by MTT assay; assay type: cell-based
Outline: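 Exponentially growing MT-4 cells seeded at 1 × 10^5 cells/mL in RPMI-1640 with 10% FCS, penicillin and streptomycin, with or without serial compound dilutions. Incubated at 37 °C, 5% CO2; viability read by MTT after 96 h. CC50 is the concentration reducing mock-infected cell viability by 50%.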

[2] = Cytotoxicity against mock-infected MDBK cells assessed as reduction in cell viability after 96 hrs by MTT assay; assay type: cell-based, Bos taurus; conditions: cattle
Outline: (§1)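 Cytotoxicity run in parallel with the antiviral assays. MDBK seeded at 6 × 10^5 and BHK at 1 × 10^6 cells/mL in maintenance medium with or without serial compound dilutions. Incubated 48–96 h at 37 °C, 5% CO2, then viability read by MTT. CC50 is the concentration reducing mock-infected cell viability by 50%.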

[3] = test system: Bovine viral diarrhea virus 1; experiment: Antiviral activity against BVDV infected in MDBK cells assessed as protection against virus-induced cytopathogenicity after 4 days by MTT assay; assay type: functional, organism-based; conditions: Bovine viral diarrhea virus isolates and strains, 96 h
Outline: (§2)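 MDBK (BVDV) or BHK-21 (YFV) cells were seeded at 3 × 10^4 or 5 × 10^4 cells/well respectively and grown overnight to confluent monolayers at 37 °C in 5% CO2. Monolayers were infected at m.o.i. 0.01 in serum-free medium. After 1 h, MEM Earle's with 1% FCS was added, with or without serial compound dilutions. After 3–4 days at 37 °C, viability was read by MTT. EC50 was taken as 50% protection from virus-induced cytopathogenicity.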

[4] = Cytotoxicity against mock-infected BHK cells assessed as reduction in cell viability after 96 hrs by MTT assay; assay type: cell-based, Mesocricetus auratus; conditions: hamster; outline: as §1
Yellow fever virus = experiment: Antiviral activity against YFV infected in BHK21 cells assessed as protection against virus-induced cytopathogenicity after 4 days by MTT assay; assay type: functional, organism-based; conditions: BHK-21, 96 h; outline: as §2
[5] = Cytotoxicity against mock-infected african green monkey Vero76 cells assessed as reduction in cell viability after 96 hrs by MTT assay; assay type: cell-based, Vero; conditions: chlorocebus sabaeus
Coxsackievirus B2 = experiment: Antiviral activity against CVB2 infected in Vero76 cells assessed as reduction in virus plaque formation after 4 days by MTT assay; assay type: functional, organism-based; conditions: Enterovirus B, Vero 76, 96 h
[6] = test system: Respiratory syncytial virus; experiment: Antiviral activity against RSV infected in Vero76 cells assessed as reduction in virus plaque formation after 4 days by MTT assay; assay type: functional, organism-based; conditions: human respiratory syncytial virus, Vero 76, 96 h
Poliovirus 1 = experiment: Antiviral activity against Sb1 virus infected in Vero76 cells assessed as reduction in virus plaque formation after 4 days by MTT assay; assay type: functional, organism-based; conditions: Enterovirus C, Sabin, Vero 76, 96 h
[7] = test system: Human immunodeficiency virus 1; experiment: Antiviral activity against HIV1 infected in MT4 cells assessed as virus-induced cytopathogenicity after 4 days; assay type: functional, organism-based
Vaccinia virus = experiment: Antiviral activity against VV infected in Vero76 cells assessed as reduction in virus plaque formation after 4 days by MTT assay; assay type: functional, organism-based; conditions: Orthopoxvirus vaccinia; Vero 76
[8] = test system: Vesicular stomatitis virus; experiment: Antiviral activity against VSV infected in Vero76 cells assessed as reduction in virus plaque formation after 4 days by MTT assay; assay type: functional, organism-based; conditions: Vero 76

SMILES	CC50 at 96 h [1] [µM]	CC50 at 96 h [2] [µM]	pEC50 [3]	CC50 at 96 h [4] [µM]	pEC50 (Yellow fever virus)	CC50 at 96 h [5] [µM]	pEC50 (Coxsackievirus B2)	pEC50 [6]	pEC50 (Poliovirus 1)	Activity [7]	Activity (Vaccinia virus)	Activity [8]
CCOC(=O)c1ccc(/N=N/C=C/N2CCCCC2)cc1	33	> 100	< 4.00	> 100	< 4.00	> 100	4.46	< 4.00	4.57	inactive	inactive	inactive
Clc1ccc(/N=N\C2=C3CCCCN3CCC2)cc1Cl	35	30	< 4.52	54	< 4.27	> 100	4.42	< 4.00	< 4.00	inactive	inactive	inactive
FC(F)(F)c1cccc(/N=N\C2=C3CCCCN3CCC2)c1	4	8	< 5.10	40	< 4.40	> 100	4.68	< 4.00	< 4.00	inactive	inactive	inactive
Cc1ccc(/N=N/C=C2\CCCN2Cc2ccccc2)cc1	10	22	< 4.66	25	< 4.60	50	5.10	< 4.30	< 4.30	inactive	inactive	inactive
O=[N+]([O-])c1cc(/N=N\C2=C3CCCCN3CCC2)ccc1Cl	33	18	4.74	10	< 5.00	100	4.29	4.12	< 4.00	inactive	inactive	inactive
Clc1ccc(/N=N\C2=C3CCCN3CCC2)cc1	> 100	30	< 4.52	34	< 4.47	75	5.00	< 4.12	4.70	inactive	inactive	inactive
CN1CCC/C1=C\N=N\c1cccc(C(F)(F)F)c1	49	90	4.68	50	< 4.30	> 100	< 4.00	< 4.00	< 4.00	inactive	inactive	inactive
CC(=O)c1ccc(N2CCN(/C=C/N=N/c3ccccc3)CC2)cc1	21	8	< 5.10	49	< 4.31	11	< 4.96	6.05	< 4.96	inactive	inactive	inactive
CN1CCC/C1=C\N=N\c1cc(C(F)(F)F)cc(C(F)(F)F)c1	2	36	< 4.44	48	< 4.32	93	< 4.03	< 4.03	< 4.03	inactive	inactive	inactive
CN1C=C(/N=N/c2cc(C(F)(F)F)cc(C(F)(F)F)c2)CCC1	> 100	64	< 4.19	82	< 4.09	> 100	< 4.00	< 4.00	< 4.00	inactive	inactive	inactive

Source: ChEMBL document CHEMBL1144182, “Antimicrobial and cytotoxic arylazoenamines. Part III: antiviral activity of selected classes of arylazoenamines” (Bioorg Med Chem, 2008)
